Consider 39 compounds from ChEMBL document CHEMBL1126555, “6-Substituted benzimidazoles as new nonpeptide angiotensin II receptor antagonists: synthesis, biological activity, and structure-activity relationships” (J Med Chem, 1993).

One assay relates to Rattus norvegicus. Put plainly: Maximum fall in mean arterial blood pressure (MABP) at 1 mg/kg po bid after 4 days of treatment in conscious chronically-instrumented renovascular hypertensive rats.
Conditions: not given
It counts as functional. Put shortly: (§1)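 Male Chbb:THOM rats (140–150 g) made renovascular hypertensive by a silver clip (internal diameter 0.20 mm) on the left renal artery under pentobarbitone-sodium (50 mg/kg ip). Chronic-use pressure transmitter implanted. Conscious animals dosed orally twice daily for 4 days. Mean arterial pressure and heart rate recorded continuously at 1-h intervals over 96 h, given as mean ± SE.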
With `CCCc1nc2c(C)cc(-c3nc4ccccc4n3C)cc2n1Cc1ccc(-c2ccccc2C(=O)O)cc1`, the MABP is 68 mmHg.

A further assay has as its target T1, Type-1 angiotensin II receptor B (Rattus norvegicus, UniProt P29089).
T1 sequence (P29089 whole entry): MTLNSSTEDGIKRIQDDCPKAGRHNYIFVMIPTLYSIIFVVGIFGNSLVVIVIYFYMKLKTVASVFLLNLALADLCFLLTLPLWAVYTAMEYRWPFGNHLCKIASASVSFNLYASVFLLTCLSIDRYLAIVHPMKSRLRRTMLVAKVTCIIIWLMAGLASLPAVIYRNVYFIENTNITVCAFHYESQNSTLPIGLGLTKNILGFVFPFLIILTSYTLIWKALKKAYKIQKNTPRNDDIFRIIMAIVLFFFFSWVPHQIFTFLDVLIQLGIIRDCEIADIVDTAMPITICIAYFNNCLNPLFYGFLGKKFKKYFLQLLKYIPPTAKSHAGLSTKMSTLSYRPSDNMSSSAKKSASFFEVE
Put plainly: Inhibition of specific binding of [125I]angiotensin-II to angiotensin 1 receptor in rat lung membrane preparation. It counts as cell membranes.
Conditions: not given
Summed up:
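Membranes from lungs of male Wistar rats (Chbb:THOM, 200–220 g), homogenized in Tris buffer pH 7.20 and spun at 1000g, then twice at 48 000g. DMSO ≤1%. Nonspecific binding defined with 1 μM AII. Filtration, gamma counting. IC50 from nonlinear fit; Ki by Cheng–Prusoff.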
One may read the IC50 as the concentration that inhibits the measured activity by half. Read a high IC50 as weaker potency. In the case of `CCCCc1nc2cc(N)ccc2n1Cc1ccc(-c2ccccc2C(=O)O)cc1`, the IC50 amounted to 820 nM.
The same measure, in the same setting: as for `CCCCc1nc2c(NC(=O)NC3CCCCC3)cccc2n1Cc1ccc(-c2ccccc2C(=O)O)cc1`, the figure is 29300 nM; as for `CCCCc1nc2c(NC(C)=O)cccc2n1Cc1ccc(-c2ccccc2C(=O)O)cc1`, 5700 nM.
On the same count and under the same terms, in the case of `CCCc1nc2c(C)cc(CN(C)C)cc2n1Cc1ccc(-c2ccccc2C(=O)O)cc1` it was 158 nM; in that of `CCCc1nc2ccc(-c3nc4ccccc4n3C)cc2n1Cc1ccc(-c2ccccc2-c2nn[nH]n2)cc1`, 5 nM; in that of `CCCCc1nc2ccc(N3CCCCC3=O)cc2n1Cc1ccc(-c2ccccc2C(=O)O)cc1`, 81 nM.
The same measure, in the same setting: as for `CCCCc1nc2ccc(N(C)S(=O)(=O)CCC)cc2n1Cc1ccc(-c2ccccc2C(=O)O)cc1`, the figure is 33 nM.
`CCCc1nc2c(C)cc(-c3ccccn3)cc2n1Cc1ccc(-c2ccccc2-c2nnn[nH]2)cc1` came in with an IC50 of 5 nM.
Still for that read-out and setting: as for `CCCCc1nc2cc(NC(=O)NC3CCCCC3)ccc2n1Cc1ccc(-c2ccccc2C(=O)O)cc1`, the figure is 800 nM.
The same measure, in the same setting: as for `CCCCc1nc2cc(NC(C)=O)ccc2n1Cc1ccc(-c2ccccc2C(=O)O)cc1`, the figure is 460 nM; as for `CCCCc1nc2cc(C)ccc2n1Cc1ccc(-c2ccccc2C(=O)O)cc1`, 1200 nM; as for `CCCCc1nc2ccc(NC(C)=O)cc2n1Cc1ccc(-c2ccccc2C(=O)O)cc1`, 180 nM.
Still for that read-out and setting: as for `CCCc1nc2ccc(-c3ccccn3)cc2n1Cc1ccc(-c2ccccc2-c2nnn[nH]2)cc1`, the figure is 11 nM.
Regarding `CCCCc1nc2ccc(NC(=O)NC3CCCCC3)cc2n1Cc1ccc(-c2ccccc2-c2nn[nH]n2)cc1`, the IC50 came to 21 nM.
In turn, `CCCCc1nc2ccc(NC(=O)N(C)C)cc2n1Cc1ccc(-c2ccccc2-c2nn[nH]n2)cc1` returned an IC50 of 8 nM.
On the same count and under the same terms, in the case of `CCCCc1nc(Cl)c(CO)n1Cc1ccc(-c2ccccc2C(=O)O)cc1` it was 350 nM.
On the same count and under the same terms, in the case of `CCCCc1nc2ccc(N3CCCCC3)cc2n1Cc1ccc(-c2ccccc2C(=O)O)cc1` it was 160 nM; in that of `CCCCc1nc2ccc(NC(=O)NC3CCCCC3)cc2n1Cc1ccc(-c2ccccc2C(=O)O)cc1`, 26 nM; in that of `CCCCc1nc2ccc(N(C)C(=O)NC3CCCCC3)cc2n1Cc1ccc(-c2ccccc2-c2nn[nH]n2)cc1`, 10 nM.
Same read-out and setting: in the case of `CCCCc1nc2ccc(N3CCCCS3(=O)=O)cc2n1Cc1ccc(-c2ccccc2C(=O)O)cc1` it was 34 nM.
`CCCCc1nc2c(C)cccc2n1Cc1ccc(-c2ccccc2C(=O)O)cc1` showed an IC50 of 1200 nM.
On the same count and under the same terms, as for `CCCc1nc2ccc(-c3nc4ccccc4o3)cc2n1Cc1ccc(-c2ccccc2-c2nn[nH]n2)cc1`, the figure is 240 nM.
As for `CCCc1nc2c(C)cc(-c3nc4ccccc4n3C)cc2n1Cc1ccc(-c2ccccc2-c2nnn[nH]2)cc1`, the IC50 came to 13 nM. Compared with the last compound, the IC50 is about 18-fold lower.
On the same count and under the same terms, in the case of `CCCc1nc2ccc(-c3nc4ccccc4n3C)cc2n1Cc1ccc(-c2ccccc2C(=O)O)cc1` it was 3 nM; in that of `CCCCc1nc2ccc(N)cc2n1Cc1ccc(-c2ccccc2C(=O)O)cc1`, 540 nM.
In turn, `CCCc1nc2c(C)cc(-c3cn4ccccc4n3)cc2n1Cc1ccc(-c2ccccc2-c2nnn[nH]2)cc1` showed an IC50 of 3 nM.
Same read-out and setting: as for `CCCc1nc2c(C)cc(-c3nc4ccccc4n3C)cc2n1Cc1ccc(-c2ccccc2C(=O)O)cc1`, the figure is 3 nM; as for `CCCCc1nc2ccc(N3CCCCS3(=O)=O)cc2n1Cc1ccc(-c2ccccc2-c2nnn[nH]2)cc1`, 3 nM; as for `CCCCc1nc2ccc(C)cc2n1Cc1ccc(-c2ccccc2C(=O)O)cc1`, 850 nM.
Same read-out and setting: as for `CCCCc1nc2cccc(C)c2n1Cc1ccc(-c2ccccc2C(=O)O)cc1`, the figure is 480 nM; as for `CCCCc1nc2ccc(N3CCCCC3=O)cc2n1Cc1ccc(-c2ccccc2-c2nnn[nH]2)cc1`, 4 nM.
Still for that read-out and setting: as for `CCCCc1nc2ccc(NC(=O)N(C)C)cc2n1Cc1ccc(-c2ccccc2C(=O)O)cc1`, the figure is 24 nM.
`CCCCc1nc2cccc(NC(=O)NC3CCCCC3)c2n1Cc1ccc(-c2ccccc2C(=O)O)cc1` came in with an IC50 of 160 nM.
The same measure, in the same setting: as for `CCCCc1nc2c(N)cccc2n1Cc1ccc(-c2ccccc2C(=O)O)cc1`, the figure is 1700 nM; as for `CCCCc1nc2cccc(NC(C)=O)c2n1Cc1ccc(-c2ccccc2C(=O)O)cc1`, 1800 nM; as for `CCCCc1nc2ccc(N(C)C(=O)NC3CCCCC3)cc2n1Cc1ccc(-c2ccccc2C(=O)O)cc1`, 26 nM.
Still for that read-out and setting: as for `CCCCCNc1ccc2nc(CCCC)n(Cc3ccc(-c4ccccc4C(=O)O)cc3)c2c1`, the figure is 390 nM.
On the same count and under the same terms, in the case of `CCCCc1nc2ccccc2n1Cc1ccc(-c2ccccc2C(=O)O)cc1` it was 400 nM; in that of `CCCCC(=O)Nc1ccc2nc(CCCC)n(Cc3ccc(-c4ccccc4C(=O)O)cc3)c2c1`, 86 nM.

A further assay relates to Rattus norvegicus. Put plainly: Fall in mean arterial blood pressure (MABP) at 1 mg/kg po bid for 4 days after first treatment in conscious chronically-instrumented renovascular hypertensive rats. It is filed as functional.
Conditions: not given
Summed up:
as §1
`CCCc1nc2c(C)cc(-c3nc4ccccc4n3C)cc2n1Cc1ccc(-c2ccccc2C(=O)O)cc1` yielded an MABP of 42 mmHg.

In another assay the test system is Rattus norvegicus. Briefly: Tested for percent inhibition of AII pressor response 2 hr after i.v. administration of 0.3 mg/Kg in rats. It is filed as functional. To be noted: iv.
As usually defined, the inhibition in vivo is the relative decrease from the control value, in per cent. With `CCCCc1nc2ccc(N3CCCCS3(=O)=O)cc2n1Cc1ccc(-c2ccccc2-c2nnn[nH]2)cc1`, at 0.3 mg/kg the inhibition in vivo was 60%.
Still for that read-out and setting: in the case of `CCCCc1nc2ccc(N3CCCCC3=O)cc2n1Cc1ccc(-c2ccccc2-c2nnn[nH]2)cc1` it was 60%.
